Measured values: EPA's CvTdb concentration-time database

Legend:
[1] = test system: Rat; assay: concentration in plasma after dosing; conditions: 0.75 h; dosed: 2-Methyltetrahydrofuran; 40 mg/kg; iv; Male; Harlan Sprague Dawley
[2] = test system: Rat; assay: concentration in brain after dosing; conditions: 2 min; dosed: 2-Methyltetrahydrofuran; 40 mg/kg; iv; Male; Harlan Sprague Dawley
[3] = test system: Rat; assay: concentration in plasma after dosing; conditions: 7 min; dosed: 2-Methyltetrahydrofuran; 40 mg/kg; iv; Male; Harlan Sprague Dawley
[4] = test system: Rat; assay: concentration in brain after dosing; conditions: 1.5 h; dosed: 2-Methyltetrahydrofuran; 40 mg/kg; iv; Male; Harlan Sprague Dawley
[5] = test system: Rat; assay: concentration in plasma after dosing; conditions: 2 min; dosed: 2-Methyltetrahydrofuran; 40 mg/kg; iv; Male; Harlan Sprague Dawley
[6] = test system: human; assay: concentration in expired air after dosing; conditions: dosed: trichloroethylene, 100 ppm, inhalation, duration: 4 hr, person
Summary of the method: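 A PubMed search, classifier screening and manual review identified published in vivo toxicokinetic studies, which together with two structured collections supplied concentration-versus-time and amount-versus-time points. Points were mostly digitised from plot screenshots with WebPlotDigitizer, otherwise copied from tables. Dose, route, subject details and medium were hand-curated from each paper, and sampling and analytical methods are those of the sources, often unreported.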

[7] = test system: Rat; assay: concentration in kidney after dosing; conditions: 3 h; dosed: Perfluorohexanoic Acid; 80 mg/kg; oral; Male; Harlan Sprague Dawley
[8] = test system: Rat; assay: concentration in kidney after dosing; conditions: 12 h; dosed: Perfluorohexanoic Acid; 80 mg/kg; oral; Male; Harlan Sprague Dawley
[9] = test system: Rat; assay: concentration in kidney after dosing; conditions: 1 h; dosed: Perfluorohexanoic Acid; 80 mg/kg; oral; Female; Harlan Sprague Dawley
[10] = test system: Rat; assay: concentration in liver after dosing; conditions: 6 h; dosed: Perfluorohexanoic Acid; 80 mg/kg; oral; Male; Harlan Sprague Dawley
[11] = test system: Rat; assay: concentration in plasma after dosing; conditions: 6 h; dosed: Gemfibrozil; 100 mg/kg; oral; Male; Sprague-Dawley
[12] = test system: Rat; assay: concentration in plasma after dosing; conditions: 5 min; dosed: Gemfibrozil; 50 mg/kg; oral; Male; Sprague-Dawley
[13] = test system: Rat; assay: concentration in plasma after dosing; conditions: 5 min; dosed: Gemfibrozil; 50 mg/kg; oral; Male; Sprague-Dawley; remark: listed apart in the source
[14] = test system: Rat; assay: concentration in plasma after dosing; conditions: 0.25 h; dosed: Gemfibrozil; 50 mg/kg; oral; Male; Sprague-Dawley
[15] = test system: Rat; assay: concentration in plasma after dosing; conditions: 0.25 h; dosed: Gemfibrozil; 4.29 mg/kg; oral; Male; Sprague-Dawley
[16] = test system: Rat; assay: concentration in plasma after dosing; conditions: 10 min; dosed: Gemfibrozil; 4.29 mg/kg; oral; Male; Sprague-Dawley
[17] = test system: Rat; assay: concentration in plasma after dosing; conditions: 5 min; dosed: Gemfibrozil; 100 mg/kg; oral; Male; Sprague-Dawley
[18] = test system: Rat; assay: concentration in plasma after dosing; conditions: 1 h; dosed: Gemfibrozil; 4.29 mg/kg; oral; Male; Sprague-Dawley
[19] = test system: Rat; assay: concentration in kidney after dosing; conditions: 6 h; dosed: Perfluorooctane Sulfonate; 20 mg/kg; oral; Female; F344
[20] = test system: Rat; assay: concentration in kidney after dosing; conditions: 864 h; dosed: Perfluorooctane Sulfonate; 20 mg/kg; oral; Female; F344
[21] = test system: Rat; assay: concentration in brain after dosing; conditions: 24 h; dosed: Perfluorooctane Sulfonate; 20 mg/kg; oral; Male; Harlan Sprague Dawley
[22] = test system: Rat; assay: concentration in plasma after dosing; conditions: dosed: Perfluorooctane Sulfonate, 2 mg/kg, iv, Female, F344
[23] = test system: Rat; assay: concentration in plasma after dosing; conditions: dosed: Perfluorooctane Sulfonate, 2 mg/kg, oral, Female, Harlan Sprague Dawley
[24] = test system: Rat; assay: concentration in liver after dosing; conditions: 6 h; dosed: Perfluorooctane Sulfonate; 20 mg/kg; oral; Male; Harlan Sprague Dawley
[25] = test system: Rat; assay: concentration in brain after dosing; conditions: 864 h; dosed: Perfluorooctane Sulfonate; 20 mg/kg; oral; Female; F344
[26] = test system: Rat; assay: concentration in liver after dosing; conditions: 24 h; dosed: Perfluorooctane Sulfonate; 20 mg/kg; oral; Female; F344
[27] = test system: Rat; assay: concentration in kidney after dosing; conditions: 24 h; dosed: Perfluorooctane Sulfonate; 20 mg/kg; oral; Male; Harlan Sprague Dawley
[28] = test system: Rat; assay: concentration in liver after dosing; conditions: 12 h; dosed: Fluorotelomer alcohol 8+2; 24 mg/kg; oral; Male; Harlan Sprague Dawley
[29] = test system: Rat; assay: concentration in kidney after dosing; conditions: 12 h; dosed: Fluorotelomer alcohol 8+2; 24 mg/kg; oral; Male; Harlan Sprague Dawley
[30] = test system: Rat; assay: concentration in kidney after dosing; conditions: 1 h; dosed: Fluorotelomer alcohol 8+2; 24 mg/kg; oral; Male; Harlan Sprague Dawley
[31] = test system: Rat; assay: concentration in kidney after dosing; conditions: 12 h; dosed: Fluorotelomer alcohol 8+2; 80 mg/kg; oral; Female; Harlan Sprague Dawley
[32] = test system: Rat; assay: concentration in plasma after dosing; conditions: dosed: Fluorotelomer alcohol 8+2, 12 mg/kg, oral, Male, Harlan Sprague Dawley

CC1CCCO1 (centres undefined) [2-Methyltetrahydrofuran]
Conditions | concentration in brain [ng/mL] | concentration in plasma [ng/mL]
[1] | – | 26900
[2] | 39000 | –
[3] | – | 53800
[4] | 8330 | –
[5] | – | 57400

ClC=C(Cl)Cl [trichloroethylene]
[6]
Conditions | concentration in expired air
0 h | 1940 nM
0.053 h | 22.4 ppm
0.17 h | 302 nM
0.2372 h | 3.23 ppm
0.3175 h | 7.33 ppm
0.4773 h | 6.01 ppm
0.5 h | 200 nM
0.5703 h | 2.6 ppm
0.97 h | 1.56 ppm
1 h | 129 nM
1.022 h | 2.96 ppm
1.5 h | 101 nM
2 h | 79 nM
2.009 h | 0.691 ppm
2.015 h | 1.22 ppm
2.5 h | 62 nM
3 h | 61 nM
3.5 h | 54 nM
4 h | 49 nM
4.021 h | 0.521 ppm
4.039 h | 1.03 ppm
4.5 h | 43 nM
5 h | 42 nM
5.996 h | 0.868 ppm
6 h | 33 nM
6.02 h | 0.517 ppm
7 h | 27 nM
7.979 h | 0.777 ppm
8 h | 21 nM
9 h | 21 nM
10 h | 16 nM
10.1 h | 0.554 ppm
326 s | 12.3 ppm

O=C(O)C(F)(F)C(F)(F)C(F)(F)C(F)(F)C(F)(F)F [Perfluorohexanoic Acid]
Conditions | concentration in kidney [ng/g] | concentration in liver [ng/g]
[7] | 65000 | –
[8] | 1180 | –
[9] | 85800 | –
[10] | – | 15400

Cc1ccc(C)c(OCCCC(C)(C)C(=O)O)c1 [Gemfibrozil]
Conditions | concentration in plasma [ng/mL]
[11] | 22700
[12] | 7230
[13] | 2350
[14] | 14400
[15] | 509
[16] | 657
[17] | 1930
[18] | 258

O=S(=O)([O-])C(F)(F)C(F)(F)C(F)(F)C(F)(F)C(F)(F)C(F)(F)C(F)(F)C(F)(F)F [Perfluorooctane Sulfonate]
Conditions | concentration in brain [ng/g] | concentration in kidney [ng/g] | concentration in liver [ng/g]
[19] | – | 133000 | –
[20] | – | 38400 | –
[21] | 11600 | – | –
[24] | – | – | 204000
[25] | 2730 | – | –
[26] | – | – | 167000
[27] | – | 82400 | –

concentration in plasma [ng/mL]
Conditions | 1 h | 5 min | 12 h | 192 h | 1200 h | 2376 h
[22] | 4240 | – | – | 4100 | – | 105
[23] | – | 38.2 | 7740 | – | 892 | –

O=C(O)CCC(F)(F)C(F)(F)C(F)(F)C(F)(F)C(F)(F)C(F)(F)C(F)(F)F [Fluorotelomer acid 7+3]
Conditions | concentration in kidney [ng/g] | concentration in liver [ng/g]
[28] | – | 1400
[29] | 751 | –
[30] | 568 | –
[31] | 3110 | –

[32]
Conditions | concentration in plasma [ng/mL]
0.5 h | 133
9 h | 218
